Measured values from ChEMBL document CHEMBL3621054, “A new class of hybrid anticancer agents inspired by the synergistic effects of curcumin and genistein: Design, synthesis, and anti-proliferative evaluation” (Bioorg Med Chem Lett, 2015).
pIC50: −log10 of the molar value.

How the values were obtained:
Format in all cases: functional, cell-based
LNCaP = experiment: Cytotoxicity against human androgen-dependent LNCAP cells assessed as inhibition of cell viability after 3 days by WST-1 cell proliferation assay; settings: 72 h
Summary of the method: (§1)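 Human prostate cancer cells (LNCaP androgen-dependent; PC-3 and DU145 androgen-independent) were exposed to drug for 3 days, and viability was read by WST-1 proliferation assay. IC50 was taken as the drug concentration giving 50% inhibition of cell viability, reported as mean ± standard error of the mean.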

DU-145 = experiment: Cytotoxicity against human androgen-independent DU145 cells assessed as inhibition of cell viability after 3 days by WST-1 cell proliferation assay; settings: DU-145, 72 h; summary of the method: as §1
PC-3 = experiment: Cytotoxicity against human androgen-independent PC3 cells assessed as cell cell viability after 3 days by WST-1 cell proliferation assay; settings: PC-3, 72 h; summary of the method: as §1

Compound	pIC50 (LNCaP)	pIC50 (DU-145)	pIC50 (PC-3)
Cn1ccnc1/C=C/C(=O)/C=C/c1coc2ccccc2c1=O	5.64	5.35	5.55
CCn1ccnc1/C=C/C(=O)/C=C/c1coc2ccccc2c1=O	6.00	5.52	5.74
CCCn1ccnc1/C=C/C(=O)/C=C/c1coc2ccccc2c1=O	5.68	5.34	5.62
CCCCn1ccnc1/C=C/C(=O)/C=C/c1coc2ccccc2c1=O	5.70	5.37	5.70
CCCCCn1ccnc1/C=C/C(=O)/C=C/c1coc2ccccc2c1=O	5.74	5.57	5.68
CC(C)n1ccnc1/C=C/C(=O)/C=C/c1coc2ccccc2c1=O	5.92	5.48	5.64
CCC(C)n1ccnc1/C=C/C(=O)/C=C/c1coc2ccccc2c1=O (configuration not stated)	5.89	5.48	5.74
CC(C)CCn1ccnc1/C=C/C(=O)/C=C/c1coc2ccccc2c1=O	5.40	5.24	5.44
CCCC(C)n1ccnc1/C=C/C(=O)/C=C/c1coc2ccccc2c1=O (configuration not stated)	5.41	5.85	5.49
CCC(CC)n1ccnc1/C=C/C(=O)/C=C/c1coc2ccccc2c1=O	5.55	5.28	5.54
COc1cc(/C=C/C(=O)CC(=O)/C=C/c2ccc(O)c(OC)c2)ccc1O [CURCUMIN]	4.92		
O=c1c(-c2ccc(O)cc2)coc2cc(O)cc(O)c12 [GENISTEIN]	4.43	< 4.00	4.16
O=c1c(O)c(-c2ccc(O)c(O)c2)oc2cc(O)cc(O)c12 [QUERCETIN]	4.34	< 4.00	< 4.00
